Test results taken from ChEMBL document CHEMBL1137328, “5-pyrrolidinylsulfonyl isatins as a potential tool for the molecular imaging of caspases in apoptosis” (J Med Chem, 2006).
Active and inactive are the calls of the source. No cut-off for these calls is given here.

Experiments:
Caspase-8 = Caspase-8 (Homo sapiens, UniProt Q14790); test: Inhibition of caspase 8
Summary of the method: (§1)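 Recombinant human caspase-1, -6 or -8 at 0.5 units per assay, preincubated 10 min at 37 °C with compound in DMSO at single doses from 5 pM to 500 µM. Fluorogenic AMC substrate then added at 10 µM final (caspase-1 Ac-YVAD-AMC, caspase-6 Ac-VEID-AMC, caspase-8 Ac-IETD-AMC) for a further 10 min. Read-out was AMC fluorescence. IC50 taken by nonlinear regression.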

Caspase-3 [1] = target: T1, Caspase-3 (Homo sapiens, UniProt P42574); test: Binding affinity to human caspase 3
T1 sequence (P42574 whole entry): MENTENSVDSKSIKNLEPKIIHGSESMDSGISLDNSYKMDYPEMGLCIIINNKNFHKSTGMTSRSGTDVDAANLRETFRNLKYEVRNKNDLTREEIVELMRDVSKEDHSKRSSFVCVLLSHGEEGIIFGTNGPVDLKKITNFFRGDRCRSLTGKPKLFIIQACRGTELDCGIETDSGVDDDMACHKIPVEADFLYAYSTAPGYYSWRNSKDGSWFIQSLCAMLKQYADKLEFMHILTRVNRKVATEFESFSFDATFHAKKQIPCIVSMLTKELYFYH
Summary of the method: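 Recombinant full-length human caspase-3 (1 unit/assay, 0.5 pM) preincubated 10 min at 37 °C with isatin in DMSO (single doses, 5 pM–500 µM) in 25 mM HEPES pH 7.5, 0.1% CHAPS, 50 mM KCl, 5 mM β-mercaptoethanol. Ac-DEVD-AMC (10 µM final) then added for 10 min. IC50 by nonlinear regression, converted to Ki = IC50/(1+[S]/KM). Mean of three assays.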

Caspase-1 = target: T2, Caspase-1 (Homo sapiens, UniProt P29466); test: Inhibition of caspase 1; summary of the method: as §1
T2 sequence (P29466 whole entry): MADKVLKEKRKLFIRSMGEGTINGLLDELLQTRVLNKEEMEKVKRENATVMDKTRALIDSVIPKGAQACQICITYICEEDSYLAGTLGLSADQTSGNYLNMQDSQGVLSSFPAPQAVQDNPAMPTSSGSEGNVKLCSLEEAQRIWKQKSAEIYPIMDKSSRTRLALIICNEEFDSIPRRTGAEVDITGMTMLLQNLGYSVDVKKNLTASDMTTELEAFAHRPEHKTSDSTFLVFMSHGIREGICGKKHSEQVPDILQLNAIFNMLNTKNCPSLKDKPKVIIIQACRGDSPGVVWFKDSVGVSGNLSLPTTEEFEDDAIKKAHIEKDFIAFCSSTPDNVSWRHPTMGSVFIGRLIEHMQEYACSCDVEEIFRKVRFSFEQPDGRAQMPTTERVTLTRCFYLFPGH

Caspase-3 [2] = target: T1, Caspase-3; test: Inhibition of caspase 3
Summary of the method: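 Recombinant human caspases (0.5 units/assay) preincubated 10 min at 37 °C with isatin in DMSO (single doses, 5 pM–500 µM). The buffer for all was 0.1% CHAPS, 100 mM NaCl, 2 mM EDTA, 10% sucrose, with 20 mM HEPES pH 7.4. Caspase-1 used 100 mM HEPES and β-mercaptoethanol, and caspase-7 used β-mercaptoethanol. AMC substrates at 10 µM for 10 min: YVAD (caspase-1), DEVD (caspase-3/-7), VEID (caspase-6), IETD (caspase-8). IC50 by nonlinear regression.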

Caspase-6 = target: T3, Caspase-6 (Homo sapiens, UniProt P55212); test: Inhibition of caspase 6; summary of the method: as §1
T3 sequence (P55212 whole entry): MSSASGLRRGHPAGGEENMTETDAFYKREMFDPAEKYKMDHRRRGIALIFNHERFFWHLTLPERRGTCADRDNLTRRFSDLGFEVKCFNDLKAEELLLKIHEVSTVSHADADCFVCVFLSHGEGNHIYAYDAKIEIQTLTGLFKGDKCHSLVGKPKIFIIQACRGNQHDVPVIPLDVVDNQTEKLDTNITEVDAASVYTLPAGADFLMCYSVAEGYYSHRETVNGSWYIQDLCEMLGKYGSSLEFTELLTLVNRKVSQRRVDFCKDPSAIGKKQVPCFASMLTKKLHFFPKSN

Caspase-7 = target: T4, Caspase-7 (Homo sapiens, UniProt P55210); test: Inhibition of caspase 7
T4 sequence (P55210 whole entry): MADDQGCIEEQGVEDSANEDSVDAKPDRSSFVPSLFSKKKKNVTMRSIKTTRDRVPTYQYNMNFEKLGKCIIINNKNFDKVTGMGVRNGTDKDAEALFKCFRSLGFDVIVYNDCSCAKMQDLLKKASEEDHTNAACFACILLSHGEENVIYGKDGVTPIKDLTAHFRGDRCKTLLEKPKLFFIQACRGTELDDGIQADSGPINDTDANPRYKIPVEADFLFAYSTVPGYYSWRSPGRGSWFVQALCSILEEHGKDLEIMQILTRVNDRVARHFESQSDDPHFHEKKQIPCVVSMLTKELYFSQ
Summary of the method: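 Inhibitor in DMSO (final 5 pM–500 µM, single doses) preincubated 10 min, then Ac-DEVD-AMC (final 10 µM) reacted 10 min. Cleaved AMC quantified by fluorescence; IC50 by nonlinear regression.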

HUVEC [3] = test: Inhibition of caspase 3 processing in apoptotic HUVEC at 10 uM; assay type: functional, cell-based; settings: Homo sapiens
Summary of the method: (§2)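 HUVEC grown on gelatin-coated dishes in RPMI-1640 with 15% calf serum, heparin and pituitary extract. Cells were preincubated 30 min with compound. Apoptosis was then induced by growth-factor withdrawal (RPMI-1640 alone), with compound present, for 8 h at 37 °C. Lysates (30 µg) were run on 15% SDS-PAGE Western blots for processed caspase-3 (p17/p12), caspase-8, caspase-9, cleaved PARP ([…]) and lamin A/C. Z-VAD-fmk served as full-inhibition control and β-actin as loading control.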

HUVEC [4] = test: Inhibition of caspase 8 processing in apoptotic HUVEC at 50 uM; assay type: functional, cell-based; settings: Homo sapiens; summary of the method: as §2
HUVEC [5] = test: Inhibition of caspase 8 processing in apoptotic HUVEC at 100 uM; assay type: functional, cell-based; settings: Homo sapiens; summary of the method: as §2
HUVEC [6] = test: Inhibition of caspase 9 processing in apoptotic HUVEC at 50 uM; assay type: functional, cell-based; settings: Homo sapiens; summary of the method: as §2
HUVEC [7] = test: Inhibition of caspase 9 processing in apoptotic HUVEC at 100 uM; assay type: functional, cell-based; settings: Homo sapiens; summary of the method: as §2
HUVEC [8] = test: Inhibition of PARP cleavage in apoptotic HUVEC at 100 uM; assay type: functional, cell-based; settings: Homo sapiens; summary of the method: as §2
HUVEC [9] = test: Inhibition of lamin A/C cleavage in apoptotic HUVEC at 100 uM; assay type: functional, cell-based; settings: Homo sapiens; summary of the method: as §2
Caspase-3 [10] = target: T1, Caspase-3; test: Inhibition of caspase 3 in neutrophils
HUVEC [11] = test: Inhibition of PARP cleavage in apoptotic HUVEC at 50 uM; assay type: functional, cell-based; settings: Homo sapiens; summary of the method: as §2
HUVEC [12] = test: Inhibition of lamin A/C cleavage in apoptotic HUVEC at 50 uM; assay type: functional, cell-based; settings: Homo sapiens; summary of the method: as §2

Chain of Caspase-8 (Q14790 217-374 limits assumed): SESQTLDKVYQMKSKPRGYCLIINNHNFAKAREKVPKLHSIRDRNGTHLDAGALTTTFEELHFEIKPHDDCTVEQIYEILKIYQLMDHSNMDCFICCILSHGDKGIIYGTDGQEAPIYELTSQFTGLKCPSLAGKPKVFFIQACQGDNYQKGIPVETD
Chain of Caspase-8 (Q14790 385-479 limits assumed): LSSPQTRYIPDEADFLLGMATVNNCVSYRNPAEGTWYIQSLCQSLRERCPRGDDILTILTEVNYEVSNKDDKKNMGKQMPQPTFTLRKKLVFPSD

| SMILES | IC50 (Caspase-8) [µM] | Ki (Caspase-3 [1]) [µM] | IC50 (Caspase-1) [µM] | IC50 (Caspase-3 [2]) [µM] | IC50 (Caspase-6) [µM] | IC50 (Caspase-7) [µM] | Activity (HUVEC [3]) | Activity (HUVEC [4]) | Activity (HUVEC [5]) | Activity (HUVEC [6]) | Activity (HUVEC [7]) | Activity (HUVEC [8]) | Activity (HUVEC [9]) | IC50 (Caspase-3 [10]) [µM] | Activity (HUVEC [11]) | Activity (HUVEC [12]) |
| --- | --- | --- | --- | --- | --- | --- | --- | --- | --- | --- | --- | --- | --- | --- | --- | --- |
| O=C1C(=O)N(Cc2ccc(OCCF)cc2)c2ccc(S(=O)(=O)N3CCC[C@H]3COc3ccccc3)cc21 | > 500 | 0.0002 | > 500 | 0.0003 | > 500 | – | – | – | – | – | – | – | – | – | – | – |
| COC[C@@H]1CCCN1S(=O)(=O)c1ccc2c(c1)C(=O)C(=O)N2Cc1ccc(OCCF)cc1 | > 25 | 0.0179 | > 25 | 0.0364 | > 25 | 0.0933 | Active | Active | Active | Active | Active | Active | Active | – | – | – |
| O=C1Nc2ccc(S(=O)(=O)N3CCC[C@H]3COc3ccccc3)cc2C1=O | > 500 | 0.0083 | > 10 | 0.0169 | > 500 | 0.294 | – | – | – | – | – | – | – | – | – | – |
| COc1ccc(CN2C(=O)C(=O)c3cc(S(=O)(=O)N4CCC[C@H]4COc4ccccc4)ccc32)cc1 | > 500 | 0.0048 | > 500 | 0.0097 | > 500 | 0.0312 | – | – | – | – | – | – | – | – | – | – |
| O=C1C(=O)N(Cc2ccc(OCCBr)cc2)c2ccc(S(=O)(=O)N3CCC[C@H]3COc3ccccc3)cc21 | > 500 | 0.0126 | > 500 | 0.0256 | > 500 | 0.042 | – | – | – | – | – | – | – | – | – | – |
| COC[C@@H]1CCCN1S(=O)(=O)c1ccc2c(c1)C(=O)C(=O)N2Cc1ccc(O)cc1 | > 500 | 0.0235 | > 60 | 0.0478 | > 500 | 0.0323 | – | – | – | – | – | – | – | – | – | – |
| Cc1ccc(S(=O)(=O)OCCOc2ccc(CN3C(=O)C(=O)c4cc(S(=O)(=O)N5CCC[C@H]5COc5ccccc5)ccc43)cc2)cc1 | > 500 | 0.0086 | > 500 | 0.0175 | > 500 | 0.0509 | – | – | – | – | – | – | – | – | – | – |
| O=C1C(=O)N(Cc2ccc(I)cc2)c2ccc(S(=O)(=O)N3CCC[C@H]3COc3ccccc3)cc21 | > 500 | – | > 500 | – | > 500 | 0.0186 | – | – | – | – | – | – | – | – | – | – |
| COC[C@@H]1CCCN1S(=O)(=O)c1ccc2c(c1)C(=O)C(=O)N2 | > 500 | 0.0418 | > 15 | 0.0849 | > 500 | 1.29 | – | – | – | – | – | – | – | – | – | – |
| CN1C(=O)C(=O)c2cc(S(=O)(=O)N3CCC[C@H]3COc3ccccc3)ccc21 | > 500 | 0.0561 | > 500 | 0.114 | > 500 | 0.19 | – | – | – | – | – | – | – | 10 | – | – |
| O=C1C(=O)N(Cc2ccc(O)cc2)c2ccc(S(=O)(=O)N3CCC[C@H]3COc3ccccc3)cc21 | > 500 | 0.004 | > 25 | 0.0082 | > 500 | 0.0527 | – | – | – | – | – | – | – | – | – | – |
| COC[C@@H]1CCCN1S(=O)(=O)c1ccc2c(c1)C(=O)C(=O)N2Cc1ccc(I)cc1 | > 500 | 0.0059 | > 10 | 0.012 | > 500 | 0.0018 | Active | – | – | – | – | – | – | – | – | – |
| COC[C@@H]1CCCN1S(=O)(=O)c1ccc2c(c1)C(=O)C(=O)N2Cc1ccc(OC)cc1 | > 500 | – | > 10 | 0.0184 | > 500 | 0.004 | Active | Active | Active | Active | Active | – | – | – | Active | Active |
| COC[C@@H]1CCCN1S(=O)(=O)c1ccc2c(c1)C(=O)C(=O)N2C | > 500 | 0.0012 | > 25 | 0.0024 | > 500 | 0.304 | Active | Active | Active | Active | Active | – | – | – | Active | Active |
| COC[C@@H]1CCCN1S(=O)(=O)c1ccc2c(c1)C(=O)C(=O)N2Cc1ccc(OCCBr)cc1 | > 500 | 0.008 | > 15 | 0.0163 | > 500 | 0.0257 | – | – | – | – | – | – | – | – | – | – |
| COC[C@@H]1CCCN1S(=O)(=O)c1ccc2c(c1)C(=O)C(=O)N2Cc1ccc(O[Si](C)(C)C(C)(C)C)cc1 | > 500 | 0.0019 | > 7 | 0.0038 | > 500 | 0.0698 | – | – | – | – | – | – | – | – | – | – |
| COC[C@@H]1CCCN1S(=O)(=O)c1ccc2c(c1)C(=O)C(=O)N2Cc1ccc(OCCOS(=O)(=O)c2ccc(C)cc2)cc1 | > 500 | 0.0008 | > 500 | 0.0017 | > 500 | 0.0138 | – | – | – | – | – | – | – | – | – | – |
| CC(C)(C)[Si](C)(C)Oc1ccc(CN2C(=O)C(=O)c3cc(S(=O)(=O)N4CCC[C@H]4COc4ccccc4)ccc32)cc1 | > 500 | 0.0098 | > 500 | 0.02 | > 500 | 0.366 | – | – | – | – | – | – | – | – | – | – |
